Experimental data reported in ChEMBL document CHEMBL2412986, “Design, synthesis and evaluation of novel 2-hydroxypyrrolobenzodiazepine-5,11-dione analogues as potent angiotensin converting enzyme (ACE) inhibitors” (Bioorg Med Chem, 2013).
One block for each compound: values may come before it.

Assays:
[1] = biological target: T1, Angiotensin-converting enzyme (Oryctolagus cuniculus) (UniProt P12822); assay: Inhibition of rabbit lung ACE assessed as hydrolysis of hippuryl-histidyl-leucine to hippuric acid and histidyl-leucine at 1 uM after 30 mins relative to control
T1 sequence (whole entry): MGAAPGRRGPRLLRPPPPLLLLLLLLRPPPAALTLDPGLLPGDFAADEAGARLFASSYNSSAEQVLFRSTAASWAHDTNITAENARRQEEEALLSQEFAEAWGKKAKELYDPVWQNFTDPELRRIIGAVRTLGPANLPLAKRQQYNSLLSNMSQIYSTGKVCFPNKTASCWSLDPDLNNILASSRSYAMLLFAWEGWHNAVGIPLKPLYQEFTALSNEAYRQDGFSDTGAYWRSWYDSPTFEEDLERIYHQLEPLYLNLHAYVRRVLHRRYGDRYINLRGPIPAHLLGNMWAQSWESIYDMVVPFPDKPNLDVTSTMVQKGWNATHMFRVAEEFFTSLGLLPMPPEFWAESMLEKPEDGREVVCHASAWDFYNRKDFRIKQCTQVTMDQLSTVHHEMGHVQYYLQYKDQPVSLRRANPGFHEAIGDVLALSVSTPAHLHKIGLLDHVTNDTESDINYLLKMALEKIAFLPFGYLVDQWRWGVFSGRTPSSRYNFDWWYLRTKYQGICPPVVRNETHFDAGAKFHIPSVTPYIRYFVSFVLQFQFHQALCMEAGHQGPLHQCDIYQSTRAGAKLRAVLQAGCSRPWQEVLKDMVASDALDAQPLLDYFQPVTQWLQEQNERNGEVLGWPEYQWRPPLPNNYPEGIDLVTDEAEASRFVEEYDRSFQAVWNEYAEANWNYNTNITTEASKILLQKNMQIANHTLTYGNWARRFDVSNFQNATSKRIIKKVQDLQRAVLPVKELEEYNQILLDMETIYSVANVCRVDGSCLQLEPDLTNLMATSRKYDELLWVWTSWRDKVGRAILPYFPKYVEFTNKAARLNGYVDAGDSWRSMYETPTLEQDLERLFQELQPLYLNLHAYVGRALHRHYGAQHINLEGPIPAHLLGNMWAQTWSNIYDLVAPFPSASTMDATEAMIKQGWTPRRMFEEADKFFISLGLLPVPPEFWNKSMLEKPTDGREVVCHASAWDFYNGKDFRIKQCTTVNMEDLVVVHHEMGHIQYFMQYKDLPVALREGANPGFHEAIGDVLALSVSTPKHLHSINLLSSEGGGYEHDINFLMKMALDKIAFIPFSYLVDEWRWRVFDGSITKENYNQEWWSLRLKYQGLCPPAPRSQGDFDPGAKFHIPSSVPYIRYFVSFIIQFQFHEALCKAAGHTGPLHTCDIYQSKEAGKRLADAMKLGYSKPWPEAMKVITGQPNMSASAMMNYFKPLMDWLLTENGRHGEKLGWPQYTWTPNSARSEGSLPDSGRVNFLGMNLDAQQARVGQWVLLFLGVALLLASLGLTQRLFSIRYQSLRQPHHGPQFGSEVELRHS
In short: (§1)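 Enzyme is the supernatant of rabbit lung acetone powder homogenized in 0.05 M sodium borate pH 8.2 with 0.3 M NaCl and 0.5% Triton X-100 at 4 °C, spun 15,000 rpm for 60 min. Reaction uses borate/NaCl buffer and 5 mM HHL stock, 30 min at 37 °C. Hippuric acid read colorimetrically at 410 nm, in triplicate. % inhibition = 100 − (A_test/A_control)×100. Single-point screen at 1.0 µM; IC₅₀ from plots of % inhibition against serial concentrations.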

HEK293 = assay: Cytotoxicity against HEK293 cells assessed as cell survival after 24 hrs by MTT assay; format: cell-based; settings: Homo sapiens, HEK293, 24 h
In short: (§2)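 HEK 293 (normal) and A549 (cancer) cells seeded at 1×10^4 cells/well in DMEM with 10% FBS, grown 24 h at 37 °C under CO₂, then exposed to compounds alongside vehicle control for 24 h. MTT (5 mg/mL, 10 µl) added for 4 h, formazan dissolved in DMSO, absorbance read at 540 nm. Survival relative to control cells; EC₅₀ by probit analysis.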

[2] = biological target: T2, Angiotensin-converting enzyme (Oryctolagus cuniculus, UniProt P12822); assay: Inhibition of rabbit lung ACE assessed as hydrolysis of hippuryl-histidyl-leucine to hippuric acid and histidyl-leucine after 30 mins; in short: as §1
T2 sequence (P12822 whole entry): T1 sequence (whole entry)

A549 = assay: Cytotoxicity against human A549 cells assessed as cell survival after 24 hrs by MTT assay; format: cell-based; settings: A549, 24 h; in short: as §2
[3] = Ratio of IC50 for rabbit lung ACE to IC50 for HEK293 cells
[4] = Ratio of IC50 for rabbit lung ACE to IC50 for human A549 cells

SMILES: O=C1Nc2ccccc2C(=O)N2C[C@H](O)C[C@@H]12
inhibition [1]: 57%

SMILES: O=C1[C@@H]2C[C@@H](O)CN2C(=O)c2ccccc2N1Cc1cc(F)cc(F)c1Cl
inhibition [1]: 28%

SMILES: O=C(O)c1ccc(CN2C(=O)[C@@H]3C[C@@H](O)CN3C(=O)c3ccccc32)cc1
inhibition [1]: 28%

SMILES: NCCCC[C@H](N[C@@H](CCc1ccccc1)C(=O)O)C(=O)N1CCC[C@H]1C(=O)O [LISINOPRIL ANHYDROUS]
IC50 (HEK293): 443 µM
IC50 [2]: 262 nM
IC50 (A549): 307 µM

SMILES: CCOC(=O)[C@H](CCc1ccccc1)N[C@H]1CCc2ccccc2N(CC(=O)O)C1=O [BENAZEPRIL]
IC50 (HEK293): 301 µM
IC50 [2]: 212 nM
IC50 (A549): 358 µM

SMILES: COc1cccc(CN2C(=O)[C@@H]3C[C@@H](O)CN3C(=O)c3ccccc32)c1
inhibition [1]: 28%

SMILES: CC(=O)CN1C(=O)[C@@H]2C[C@@H](O)CN2C(=O)c2ccccc21
inhibition [1]: 28%

SMILES: CN1C(=O)[C@@H]2C[C@@H](O)CN2C(=O)c2ccccc21
inhibition [1]: 28%

SMILES: COC(=O)c1ccc(CN2C(=O)[C@@H]3C[C@@H](O)CN3C(=O)c3ccccc32)cc1
inhibition [1]: 28%

SMILES: CCOC(=O)[C@H](CCc1ccccc1)N[C@@H](C)C(=O)N1[C@H](C(=O)O)C[C@@H]2CCC[C@@H]21 [RAMIPRIL]
IC50 (HEK293): 414 µM
IC50 [2]: 253 nM
IC50 (A549): 392 µM

SMILES: O=C1[C@@H]2C[C@@H](O)CN2C(=O)c2ccccc2N1Cc1cccc2c1oc1ccccc12
inhibition [1]: 28%

SMILES: O=C1[C@@H]2C[C@@H](O)CN2C(=O)c2ccccc2N1Cc1cc(Br)cs1
Ratio IC50 [3]: 1000
Ratio IC50 [4]: 1000
inhibition [1]: 80%
IC50 (HEK293): 281 µM
IC50 [2]: 272 nM
IC50 (A549): 361 µM

SMILES: O=C(CN1C(=O)[C@@H]2C[C@@H](O)CN2C(=O)c2ccccc21)c1ccc(Br)cc1
inhibition [1]: 28%

SMILES: O=C1[C@@H]2C[C@@H](O)CN2C(=O)c2ccccc2N1Cc1c(F)c(F)c(F)c(F)c1F
inhibition [1]: 28%

SMILES: CCOC(=O)CN1C(=O)[C@@H]2C[C@@H](O)CN2C(=O)c2ccccc21
inhibition [1]: 28%

SMILES: O=C1[C@@H]2C[C@@H](O)CN2C(=O)c2ccccc2N1Cc1ccc([N+](=O)[O-])cc1
inhibition [1]: 28%

SMILES: COc1cc(CN2C(=O)[C@@H]3C[C@@H](O)CN3C(=O)c3ccccc32)cc(OC)c1OC
Ratio IC50 [3]: 1000
Ratio IC50 [4]: 1000
inhibition [1]: 91%
IC50 (HEK293): 331 µM
IC50 [2]: 376 nM
IC50 (A549): 419 µM

SMILES: O=C(CN1C(=O)[C@@H]2C[C@@H](O)CN2C(=O)c2ccccc21)c1ccc(Cl)cc1
inhibition [1]: 28%

Second part, led by results:

inhibition [1]: 28%
SMILES: O=C1[C@@H]2C[C@@H](O)CN2C(=O)c2ccccc2N1Cc1cccc(Cl)c1

inhibition [1]: 75%
IC50 [2]: 658 nM
SMILES: O=C1[C@@H]2C[C@@H](O)CN2C(=O)c2ccccc2N1Cc1ccc(Br)cc1
Ratio IC50 [3]: 1000
Ratio IC50 [4]: 1000
IC50 (HEK293): 496 µM
IC50 (A549): 487 µM

inhibition [1]: 28%
SMILES: O=C1[C@@H]2C[C@@H](O)CN2C(=O)c2ccccc2N1Cc1cc(F)cc(F)c1

inhibition [1]: 28%
SMILES: O=C1[C@@H]2C[C@@H](O)CN2C(=O)c2ccccc2N1Cc1ccc(Cl)c(F)c1

inhibition [1]: 28%
SMILES: O=C1[C@@H]2C[C@@H](O)CN2C(=O)c2ccccc2N1Cc1ccc([N+](=O)[O-])c(Cl)c1

inhibition [1]: 86%
IC50 [2]: 418 nM
SMILES: O=C1[C@@H]2C[C@@H](O)CN2C(=O)c2ccccc2N1Cc1cccc(Br)c1
Ratio IC50 [3]: 1000
Ratio IC50 [4]: 1000
IC50 (HEK293): 398 µM
IC50 (A549): 400 µM

inhibition [1]: 28%
SMILES: Nc1ccc(CN2C(=O)[C@@H]3C[C@@H](O)CN3C(=O)c3ccccc32)cc1

inhibition [1]: 28%
SMILES: COc1ccc(CN2C(=O)[C@@H]3C[C@@H](O)CN3C(=O)c3ccccc32)cc1
